Where two headings read alike, the source gives them in different places. Values belong to the compound of their own block, whether it stands above or below them.
Key:
calf-thymus DNA (CT-DNA) [1] = conditions: cited from earlier work
A549 necrotic cells = experiment: Nuclear extraction from necrotic A549 cells incubated with tracer; assay type: cell-based, human; conditions: 50 μmol/L
[2] = human, even pregnant women and newborn babies, cited from earlier work
[3] = system: necrotic liver and necrotic muscle; experiment: Fluorescence microscopy of liver and muscle cryostat slices from model rats; assay type: in vivo, rat; conditions: i.v. 2.0 mg/kg, 12 h to 8 days, λex=620 nm, λem=680 nm
calf-thymus DNA (CT-DNA) [4] = experiment: UV–vis spectroscopic study of interaction with CT-DNA; assay type: binding; conditions: 25 °C, increasing CT-DNA
necrotic muscle = experiment: Self-blocking experiment in muscular necrosis model rats; assay type: in vivo, rat; conditions: 24 h
calf-thymus DNA (CT-DNA) [5] = experiment: Competitive study with ethidium bromide on CT-DNA; assay type: binding
Method in brief: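 CT-DNA prepared in 5 mmol/L Tris-HCl/50 mmol/L NaCl, pH 7.4, stirred at 4 °C for three days; concentration set by A260 (ε=6600 L/mol.cm). Test compound (stock 6.0×10−4 mol/L) titrated into 2.5 mL CT-DNA–ethidium bromide (CT-DNA 6.0×10−5 mol/L) to ratios 0 to 7/30. Fluorescence read at 25 °C, λex 530/λem 604 nm. Ksv from Stern–Volmer fit of I0/I versus compound concentration.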

A549 cells = experiment: Fluorescence microscopy of necrotic and viable A549 cells; assay type: cell-based, human; conditions: 50 μmol/L, 30 min, co-staining with Hoechst 33342 and PI
[6] = cited from earlier work; for Water solubility: must be dissolved in organic solvents such as DMSO
[7] = system: necrotic liver and necrotic muscle; experiment: Autoradiography of necrotic/normal liver and partially necrotic muscle sections; assay type: in vivo, rat; conditions: 24 h after intravenous injection
Method in brief: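 Rats (male SD, 260–280 g) on 0.1% KI drinking water from 3 days before study. Liver necrosis: right-lobe hilum clamped 3 h, then reperfused; muscle necrosis induced with absolute ethanol. Labelled test compound (14.8 MBq/kg, 2.0 mg/kg) in PBS given i.v. via tail vein; sacrifice at 12, 24, 72 h, 8 day (n=5 each). Frozen 30 μm sections cut at −20 °C, 3 h phosphor-screen exposure, then H&E for co-localization.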

Water solubility = assay type: physicochemical; conditions: can be dissolved in PBS or saline
[8] = system: necrotic liver and necrotic muscle; assay type: in vivo, rat
[9] = In vitro stability of the radiotracer in rat serum; assay type: in vitro ADME; conditions: stored in rat serum at 37 °C, up to 8 days
Method in brief: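 Radiolabelled test compound mixed with rat serum (1:9 volume ratio) and kept at 37 °C. Sampled at 0.5, 4 h, 1, 2, 3 and 8 day. Label integrity assessed by TLC.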

Pharmacokinetics = assay type: in vivo, rat; conditions: normal rats, i.v. 14.8 MBq/kg in PBS, non-compartmental, mean±SD, n=6
Method in brief: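 Six healthy rats dosed i.v. with radiolabelled test compound (14.8 MBq/kg) in PBS. 10 μL tail-slit blood samples drawn at 5, 10, 30 min and 1, 2, 4, 6, 8, 12, 24, 48 h. Samples γ-counted with decay and background correction and expressed as MBq per liter. Parameters derived by non-compartmental analysis; mean±SD.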

[10] = γ counting, 24 h after i.v. 14.8 MBq/kg, model rats

Compound: Nc1ccc2c(c1)C(=O)c1ccccc1C2=O [2-aminoanthraquin]
- Binding constant with CT-DNA (calf-thymus DNA (CT-DNA) [1]): 1.25×10^3 L/(mol/L)

Compound: Cc1cc(-c2ccc(/N=N/c3ccc4c(S(=O)(=O)O)cc(S(=O)(=O)O)c(N)c4c3O)c(C)c2)ccc1/N=N/c1ccc2c(S(=O)(=O)O)cc(S(=O)(=O)O)c(N)c2c1O [EB, Evans blue]
- Uptake in necrotic cell nuclei (A549 necrotic cells; 15 min incubation): 82.3%
- Uptake in necrotic cell nuclei (A549 necrotic cells; 2 h incubation): 79.2%
- Adverse reactions in clinical use ([2]; ref 24, 25): without adverse reactions
- Adverse reactions in clinical use ([2]; ref 41, 42): without any adverse reactions
- Retention in necrotic tissues by fluorescence microscopy [3]: Selective retention of EB in necrotic tissues up to 8 days
- Change of UV–vis absorption bands on addition of CT-DNA (calf-thymus DNA (CT-DNA) [4]): significant hypochromism accompanied with a red shift
- Radioactivity of ^131I-EB in necrotic muscle blocked (necrotic muscle; 10 mg/kg EB): about 65%
- Ksv (Stern–Volmer quenching constant; binding constant with CT-DNA) (calf-thymus DNA (CT-DNA) [5]; CT-DNA-ethidium bromide displacement, 25 °C, λex=530 nm): 5.08×10^5 L/(mol/L)
- Binding constant with CT-DNA relative to 2-aminoanthraquin (calf-thymus DNA (CT-DNA) [5]; EB versus 2-aminoanthraquin): 400 times
- Cellular localisation (A549 cells): specifically located in the nuclei of necrotic cell

Compound: Cc1cc(O)c2c(=O)c3c(O)cc(O)c4c5c(O)cc(O)c6c(=O)c7c(O)cc(C)c8c1c2c(c34)c(c78)c65 [Hyp, Hypericin]
- Solubility [6]: nearly insoluble in water and most nonpolar solvents

- Water solubility (Water solubility): highly water-soluble
- In vitro stability (radiolabeling stability by TLC) [9]: over 90%
- AUC0–t (Pharmacokinetics): 564.82±27.55 MBq/L ·h
- AUC0–∞ (Pharmacokinetics): 737.28±62.32 MBq/L ·h
- CLz (clearance) (Pharmacokinetics): 0.35 ± 0.067 mL/min/kg
- Cmax (peak concentration) (Pharmacokinetics): 96.84±10.05 MBq/L
- Tmax (peak time) (Pharmacokinetics): 4.98 ± 0 min
- t1/2z (elimination half-life) (Pharmacokinetics): 24.40 ± 3.64 h
Compound: ^131I-evans blue [^131I-EB]
- Radioactivity ratio of necrotic to normal liver [7]: 4.26
- Radioactivity ratio of necrotic to normal muscle [7]: 10.2
- Uptake in necrotic cell nuclei (A549 necrotic cells; 15 min incubation): 82.3%
- Uptake in necrotic cell nuclei (A549 necrotic cells; 2 h incubation): 79.2%
- Time of highest uptake in necrotic liver and muscle ([8]; time points 12, 24, 72 h and 8 day): 24 h
- Time of highest radioactivity in normal tissue ([8]; time points 12, 24, 72 h and 8 day, especially normal liver, spleen, kidney): 12 h
- Ratio of uptake in necrotic muscle to normal muscle ([8]; γ counting, 8th day after i.v. 14.8 MBq/kg, model rats): 7.43 times
- Radioactivity ratio of necrotic to viable (normal) liver [8, 10]: 3.41
- Radioactivity ratio of necrotic to viable (normal) muscle [8, 10]: 11.82
- Uptake in necrotic muscle (necrotic muscle; coinjected with excessive cold EB (10 mg/kg), n=3, P<0.01): 0.47±0.07 %ID/g
- Uptake in necrotic muscle (necrotic muscle; non-blocking group, n=3): 1.35±0.22 %ID/g

Compound: ^131I-hypericin
- Water solubility [6]: water-insoluble

Compound: ^131I-sennidin A
- Water solubility [6]: water-insoluble

Reference: article PMC5989829 (Acta Pharmaceutica Sinica. B, 2017)
